Reference: publication PMC9290582 (British Journal of Clinical Pharmacology, 2021)

Experiments:
[1] = cited from earlier work
[2] = healthy subjects; ref data on file; cited from earlier work
[3] = Model-predicted steady-state exposure and covariate effects; assay type: in vivo, human; settings: for Reduction of AUC24h,ss by coadministration of PPIs: population PK study; for Exposure lower with concomitant PPI use: relative to a reference patient
Summary of the method: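 Exposure simulated stochastically from the final population PK model at 100 mg BID. AUC24h,ss and Cmax,ss were reported as model-predicted medians (90% prediction interval) relative to a reference patient: B-cell malignancy, ECOG PS 0 or 1, no concomitant PPI. A covariate effect was deemed not relevant if its change and 95% CI fell within 0.8–1.25.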

[4] = Population pharmacokinetic analysis; assay type: in vivo, human; settings: for CL/F, apparent clearance / Vp/F, apparent peripheral volume of distribution: parent; for Covariate effect ECOG 2—CL/F / Covariate effect Healthy subject—CL/F / Covariate effect Healthy subject—Vp/F / Covariate effect PPI—F1 (relative bioavailability): relative change (1 + estimate)
Summary of the method: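 Model: 2-compartment, 5-transit absorption chain, first-order absorption and elimination. Metabolite formation was CL/F × fraction metabolized, fixed at 0.4. BSV and BOV were exponential; residual error was additive on log scale. Precision was checked by bootstrap.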

[5] = high-calorie meal vs. fasting conditions; cited from earlier work
[6] = system: Bruton tyrosine kinase (BTK); settings: cited from earlier work
[7] = cited from earlier work; remark: listed apart in the source
[8] = relative to a reference cancer population
[9] = bootstrap 50th [2.5th, 97.5th percentile]
[10] = final model fixed effect, estimate (%RSE)
[11] = final model, bootstrap 50th [2.5th, 97.5th percentile]

CC#CC(=O)N1CCC[C@H]1c1nc(-c2ccc(C(=O)Nc3ccccn3)cc2)c2c(N)nccn12 [acalabrutinib]
Solubility dependence on pH [1]: decreases with increasing gut pH
Decrease of AUC on coadministration with omeprazole (PPI) [2]: 43%
Reduction of AUC24h,ss by coadministration of PPIs [3]: 36%
AUC24h,ss higher in subjects with ECOG PS ≥ 2 [3, 8]: 21%
AUC24h,ss lower in healthy subjects [3, 8]: 32%
Cmax,ss higher in subjects with ECOG PS ≥ 2 [3, 8]: 14%
Cmax,ss lower in healthy subjects [3, 8]: 24%
Exposure lower with concomitant PPI use [3]: 36%
BOV F1 (between-occasion variability, relative bioavailability) [4, 9]: 55.3 [50.4, 61.1] CV%
BOV MTT (between-occasion variability) [4, 9]: 119 [104, 137] CV%
BSV CL/F (between-subject variability) [4, 9]: 24.1 [20.4, 28] CV%
BSV Vc/F [4, 9]: 284 [225, 367] CV%
BSV Vp/F [4, 9]: 33.9 [25, 42.4] CV%
BOV F1 (between-occasion variability, relative bioavailability) ([4]; estimate (%RSE)): 56.1 (1.80) CV%
BOV MTT (between-occasion variability) ([4]; estimate (%RSE)): 118 (2.39) CV%
BSV CL/F (between-subject variability) ([4]; estimate (%RSE)): 23.8 (5.86) CV%
BSV Vc/F ([4]; estimate (%RSE)): 270 (6.51) CV%
BSV Vp/F ([4]; estimate (%RSE)): 33.7 (6.96) CV%
Ka, first-order absorption rate constant [4, 10]: 1.48 (2.63) h^−1
MTT, mean transit time [4, 10]: 0.459 (4.16) h
CL/F, apparent clearance [4, 10]: 134 (1.97) L/h
Vp/F, apparent peripheral volume of distribution [4, 10]: 110 (3.45) L
Ka, first-order absorption rate constant [4, 11]: 1.48 [1.41, 1.55] h^−1
MTT, mean transit time [4, 11]: 0.460 [0.426, 0.492] h
CL/F, apparent clearance [4, 11]: 132 [126, 139] L/h
Vp/F, apparent peripheral volume of distribution [4, 11]: 108 [97.6, 120] L
Covariate effect ECOG 2—CL/F [4, 9]: −0.158 [−0.274, −0.032]
Covariate effect Healthy subject—CL/F [4, 9]: 0.467 [0.367, 0.569]
Covariate effect Healthy subject—Vp/F [4, 9]: −0.554 [−0.6, −0.496]
Covariate effect PPI—F1 (relative bioavailability) [4, 9]: −0.368 [−0.49, −0.228]
Covariate effect ECOG 2—CL/F ([4]; estimate (%RSE)): −0.171 (36.2)
Covariate effect Healthy subject—CL/F ([4]; estimate (%RSE)): 0.467 (19.3)
Covariate effect Healthy subject—Vp/F ([4]; estimate (%RSE)): −0.556 (5.59)
Covariate effect PPI—F1 (relative bioavailability) ([4]; estimate (%RSE)): −0.358 (7.01)
BOV on MTT ([4]; remaining variability in absorption not related to PPIs): 118%
Effect of a high-calorie meal on Cmax [5]: delayed and decreased
Effect of a high-calorie meal on mean AUC [5]: similar

CC#CC(=O)NCCCC(=O)c1nc(-c2ccc(C(=O)Nc3ccccn3)cc2)c2c(N)nccn12 [ACP‐5862]
Reduction of AUC24h,ss by coadministration of PPIs [3]: 36%
Exposure lower with concomitant PPI use [3]: 36%
BSV CLM/F [4, 9]: 13.1 [9.22, 20.2] CV%
BSV QM/F [4, 9]: 40 [23.8, 59.2] CV%
BSV VcM/F [4, 9]: 53.3 [36.9, 71.1] CV%
BSV VpM/F [4, 9]: 21.2 [15.3, 41.2] CV%
BSV CLM/F ([4]; estimate (%RSE)): 11.8 (21.1) CV%
BSV QM/F ([4]; estimate (%RSE)): 40.7 (14.4) CV%
BSV VcM/F ([4]; estimate (%RSE)): 47.2 (12.1) CV%
BSV VpM/F ([4]; estimate (%RSE)): 19.2 (30.5) CV%
CLM/F, apparent clearance metabolite [4, 10]: 21.8 (1.98) L/h
VcM/F, apparent central volume of distribution metabolite [4, 10]: 22.7 (6.66) L
VpM/F, apparent peripheral volume of distribution metabolite [4, 10]: 89.2 (4.58) L
CLM/F, apparent clearance metabolite [4, 11]: 21.6 [20.2, 22.6] L/h
VcM/F, apparent central volume of distribution metabolite [4, 11]: 22.7 [19.5, 25.8] L
VpM/F, apparent peripheral volume of distribution metabolite [4, 11]: 88.1 [77.6, 97] L
Potency for BTK inhibition relative to acalabrutinib [6]: approximately half as potent as acalabrutinib
Mean exposure relative to that of acalabrutinib [7]: approximately 2 fold
